UBC9 SUMO inh: blocks human SUMOylation mediated by UBC9; inhibition, % at 35 µM; HTRF SUMOylation assay, SAE1/SAE2 + UBC9, in vitro; 290,000 compounds, 0.36% hits; P63279; in the data active = inhibition above about 50%, passing the limit was not always enough; inconclusive = no clear call, values can overlap the other calls
Target sequence (P63279 whole entry, looked up): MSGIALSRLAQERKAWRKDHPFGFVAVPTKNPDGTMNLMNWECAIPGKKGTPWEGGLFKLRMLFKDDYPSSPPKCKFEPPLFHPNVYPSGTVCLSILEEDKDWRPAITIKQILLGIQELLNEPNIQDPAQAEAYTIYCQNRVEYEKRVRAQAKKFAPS
UBC13 inh: inhibitors of human UBC13 polyubiquitin chain formation. TR-FRET. inhibition, % at 20 µM. 330,000 compounds, 0.47% hits. AID 485273; in the data active = inhibition above about 45%, passing the limit was not always enough; inconclusive = no clear call, values can overlap the other calls
Target sequence (P61088 whole entry, looked up): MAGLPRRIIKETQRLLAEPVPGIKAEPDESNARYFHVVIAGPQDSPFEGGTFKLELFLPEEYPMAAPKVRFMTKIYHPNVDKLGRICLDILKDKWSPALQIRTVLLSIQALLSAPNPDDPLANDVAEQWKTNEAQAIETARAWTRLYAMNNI
RBBP9 inh: inhibitors of human serine hydrolase RBBP9; recombinant RBBP9, FP-Rh probe fluorescence polarization; O75884; inhibition, % at 7.94 µM; AID 1515; 220,000 compounds, 0.2% hits;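 active = inhibition above the campaign mean of all tested compounds plus 3 SD, cut at about 14% in these data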
Target sequence (O75884 whole entry, looked up): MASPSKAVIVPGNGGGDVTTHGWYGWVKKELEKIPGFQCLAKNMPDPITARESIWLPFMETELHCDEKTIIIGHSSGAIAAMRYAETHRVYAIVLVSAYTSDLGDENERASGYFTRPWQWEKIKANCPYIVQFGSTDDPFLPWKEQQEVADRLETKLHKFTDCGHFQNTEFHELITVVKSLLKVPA
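Assay system: recombinant human RBBP9; Reagent: Serine-hydrolase probe FP-Rh, 375 nM pre-mixing; Doses: 7.94 µM single dose, 0.794% DMSO; Incubation: 30 min then 45 min, 25 °C; Detection: fluorescence polarization (mP), excitation 525 nm, emission 598 nm; Evaluation: percent inhibition from mP, scaled between DMSO and no-protein wells.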
Rin1-Abl PPI inh: blocks binding of human Rin1 to Abl | TR-FRET Rin1/Abl binding, biochemical | inhibition, % at 7.35 µM | 360,000 compounds, 0.4% hits | AID 588664; in the data active = inhibition above about 5%, passing the limit was not always enough
PREPL inh: inhibits the human prolyl oligopeptidase-like enzyme; Q4J6C6; recombinant PREPL, fluorescence polarization activity-based probe; inhibition, % at 5.96 µM; 320,000 compounds, 0.68% hits; AID 2751; in the data active = inhibition above about 43%
ALR inh: human ALR oxidase inhibition via reduced H2O2; purified ALR, DTT oxidation, H2O2 HRP-luminol luminescence; inhibition, % (no concentration beside the values); 290,000 compounds, 3.8% hits;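 active = mean replicate inhibition above about 79%, with every replicate also reaching it, limit read from the data; inconclusive = only one of the two criteria met; inactive = mean below limit and not every replicate reaching it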
Of the large screens only hits and unclear results are named; the others gave an inactive call. This is a sample that favours compounds with a hit; in the whole collection about 4.3% have one here.

O=C(CN1C(=O)NC2(CCCCCC2)C1=O)Nc1ccc(OC(F)(F)F)cc1	none (no result: UBC9 SUMO inh, UBC13 inh, RBBP9 inh, PREPL inh, ALR inh)
CCOC(=O)c1ccc(NC(=O)CN2C(=O)CSC2=O)cc1	ALR inh 100
CCc1ccc(S(=O)(=O)NCc2csc(C)n2)cc1	none (no result: RBBP9 inh, PREPL inh)
CCCCOc1ccc(C(=O)NCC(=O)NCC2CCCO2)cc1 (stereo unspecified)	none (no result: RBBP9 inh)
Cc1ccc(S(=O)(=O)N2CCN(S(=O)(=O)N3CCCCCC3)CC2)cc1	none
Cc1cc(C(C)(C)C)nc2[nH]n(-c3ccccc3)c(=O)c12	ALR inh 96
O=C(O)/C=C/c1cn(Cc2ccccc2)nc1-c1ccccc1	none
CC(C)NC(=O)C(=O)Nc1cc2c3c(c1)C(C)C(=O)N3CCC2 (stereo unspecified)	none (no result: RBBP9 inh)
COCCNc1oc(/C=C/c2ccccc2)nc1C#N	none
Cc1nc(C)c(-c2csc(Nc3ccc(O)cc3C)n2)s1	ALR inh 99 (no result: RBBP9 inh)
COC(=O)c1ccc(NC(=O)C(=O)c2cn(CC(=O)N3CCOCC3)c3ccccc23)cc1	none (no result: RBBP9 inh)
O=C(NCCCN1CCCC1)c1ccc2c(Cl)c3c(nc2c1)CCCC3	ALR inh 94
CC(=O)CCSc1nnc(-c2cccc(S(=O)(=O)N3CCOCC3)c2)o1	none (no result: UBC9 SUMO inh, RBBP9 inh)
Cc1ccc(Nc2c(-c3ccc(C)o3)nc3cnccn23)cc1	none (no result: ALR inh)
Cc1ccccc1OCC(=O)Nc1nnc(-c2ccncc2)s1	ALR inh 87
CN1/C(=C\C=C(/C#N)C(=O)Nc2ccccc2F)C(C)(C)c2ccccc21	none
O=C(CCCc1c[nH]c2ccccc12)NCC1COc2ccccc2O1 (stereo unspecified)	ALR inh 98
Nc1nc2ccc([N+](=O)[O-])cc2[nH]1	none
O=C(COC(=O)c1ccc2ccccc2c1O)Nc1ccccc1	none (no result: UBC9 SUMO inh, RBBP9 inh, PREPL inh, ALR inh)
Cc1ccc(N2C(=O)CSC2c2cccs2)cc1 (stereo unspecified)	ALR inh 99
Cc1ccc(S(=O)(=O)CCC(=O)c2ccc(O)cc2O)cc1	ALR inh 98
Cc1ccc(C(=O)CSc2nnc(-c3ccco3)n2C)cc1	none
Cc1cc(Br)cc2c(C(=O)NCC3CCCO3)cc(-c3ccccc3)nc12 (stereo unspecified)	none (no result: RBBP9 inh)
CC1=CC(=O)C=C(C)C1=NOC(=O)/C=C\c1ccccc1	ALR inh 98
C[C@]12c3[nH]c4cc(-c5ccco5)ccc4c3CCN1C(=O)[C@@H](CC(=O)NCCCn1ccnc1)C[C@@H]2C(=O)N1CCOCC1	none (no result: UBC9 SUMO inh, UBC13 inh, RBBP9 inh, PREPL inh, ALR inh)
COc1cc(OC)nc(Nc2nc(C(N)Cc3ccc(F)cc3)cs2)n1 (stereo unspecified)	none (no result: UBC9 SUMO inh, UBC13 inh, RBBP9 inh, PREPL inh, ALR inh)
C=CC(C)(C)c1cc2cc3ccoc3cc2oc1=O	none
CC(=O)Nc1ccc(S(=O)(=O)N2CCN=C2SCc2ccc([N+](=O)[O-])cc2)cc1	ALR inh 99 (no result: RBBP9 inh)
O=C(Oc1ccccc1F)c1ccc2c(=O)n3c(nc2c1)CCC3	none (no result: UBC9 SUMO inh, RBBP9 inh)
O=C(NCCSc1c[nH]c2ccccc12)C1CC1	ALR inh 98.5
C=CCn1c(N)c(C(=O)NCc2ccco2)sc1=S	ALR inh 98
COc1cc(/C=N/N=C2/NC(=O)C(CC(=O)O)S2)ccc1OCc1ccc(Cl)cc1 (stereo unspecified)	none
CCOc1ccc(/C=N/NC(=O)C(OC)c2ccccc2)cc1 (stereo unspecified)	none
CNc1sc(C(=O)c2ccccc2F)c(N)c1-c1nc2ccccc2s1	ALR inh 90.9
Nc1ccc(Nc2ccc([N+](=O)[O-])cc2[N+](=O)[O-])cc1	ALR inh 98
COC(=O)c1sc(NC(=O)CSc2nc3cccnc3n2C2CCCCC2)nc1C	none
CN(C)CCn1c2c(c(SCC(=O)Nc3cccc(C(F)(F)F)c3)nc1=O)CCCC2	ALR inh 98 (no result: UBC9 SUMO inh, RBBP9 inh)
CN1CCC/C1=C/C=C1\SC(=S)NC1=O	none (no result: UBC13 inh)
COc1ccc(CCC(C)Nc2ccc(F)c(F)c2)cc1 (stereo unspecified)	none
Oc1ccc(NCc2cccs2)cc1	ALR inh 96 (no result: RBBP9 inh)
Cc1ncc(C(O)c2ccccc2)n1Cc1ccccc1 (stereo unspecified)	none (no result: UBC9 SUMO inh, UBC13 inh, RBBP9 inh, PREPL inh, ALR inh)
COc1ccc(N2CCN(C(=O)c3ccc(Br)o3)CC2)cc1	ALR inh 84 (no result: RBBP9 inh)
CCOc1cc(Cl)c(S(=O)(=O)NCCCN2CCOCC2)cc1Cl	none (no result: RBBP9 inh, ALR inh)
O=C(c1ccccc1F)N1CCN=C1SCc1cccnc1	ALR inh 100
Fc1ccc(CSc2nnc(-c3cnccn3)n2Cc2ccco2)cc1	ALR inh 87
Cc1cccc(Nc2nc3c(s2)CCCC3)c1	ALR inh 96 (no result: UBC13 inh)
Cc1c(C(=O)N2CC(C)OC(C)C2)[nH]c2ccc(Br)cc12 (stereo unspecified)	none (no result: RBBP9 inh, PREPL inh)
N=C1CCCC1C(=S)SCCC(N)=O (stereo unspecified)	none (no result: UBC9 SUMO inh, UBC13 inh, RBBP9 inh, PREPL inh, ALR inh)
Cc1oc(-c2ccc(Cl)cc2)nc1CS(=O)CC(=O)NCc1ccccn1 (stereo unspecified)	ALR inh 99 (no result: RBBP9 inh)
CC(C)c1ccc(/C=C/C(=O)NC(=S)NN2CCOCC2)cc1	ALR inh 80.4 (no result: RBBP9 inh, PREPL inh)
COc1cc(CNc2ccc3[nH]c(=O)[nH]c3c2)cc(Br)c1OCc1ccc(F)cc1	none (no result: RBBP9 inh, PREPL inh)
CCCNC(=O)c1cc(C2CCCCN2C(=O)c2ccc(C(C)C)cc2)on1 (stereo unspecified)	none (no result: UBC9 SUMO inh, UBC13 inh, RBBP9 inh, PREPL inh, ALR inh)
CCCCn1c(SCC(N)=O)nc2ccc(N3CCOCC3)cc2c1=O	none
CSC(=O)CC(=O)NC(=O)c1ccccc1	ALR inh 97
c1ccc2c(CSc3ncnc4nc[nH]c34)cccc2c1	ALR inh 98
C=CCN(c1ccccc1)S(=O)(=O)c1cc2c(cc1C)N(C)CCO2	ALR inh 97 (no result: RBBP9 inh)
CCN(CC)c1ccc(C2CC(=O)NC3=C2C(=O)CC(C)(C)C3)cc1 (stereo unspecified)	ALR inh 95
CCC1CCCCN1CCCNC(=O)CS(=O)(=O)Cc1nc(-c2cccc(OC)c2)oc1C (stereo unspecified)	ALR inh 98.4 (no result: RBBP9 inh)
Cc1nc(NCc2ccco2)c2c(C)c(C)sc2n1	ALR inh 97
Cn1ccnc1C(=O)c1cc(SCC(=O)N2CCOCC2)nc2ccccc12	none
c1ccc2[nH]c(CCCc3nc4ccccc4[nH]3)nc2c1	none (no result: RBBP9 inh)
Cc1ccc2cc(C3C(C#N)=C(N)Oc4c3ccc3cccnc43)c(=O)[nH]c2c1 (stereo unspecified)	none
CCOC(=O)CC1COCCN1C(=O)c1cc(COc2ccc(F)cc2Cl)on1 (stereo unspecified)	none (no result: RBBP9 inh)
COC(=O)c1ccc2c(c1)SC1=C(CCCC1=O)N2	none
CC(=O)Nc1c(O)nc(SCC(=O)Nc2ccc(C(C)=O)cc2)[nH]c1=O	ALR inh 98
Cc1cc(NC(=O)CCCn2cc([N+](=O)[O-])cn2)n(Cc2ccc(F)cc2)n1	none
Oc1ccc(/C=N/n2c(COc3ccccc3)n[nH]c2=S)cc1O	ALR inh 100 (no result: RBBP9 inh)
COC(=O)c1c(NC(=O)/C=C/C(=O)O)sc(C)c1-c1ccc(C)cc1	ALR inh 98.0
O=C(Nc1ccsc1C(=O)O)c1ccc(Cl)cc1	ALR inh 97 (no result: RBBP9 inh)
O=C(CSc1nc2ccccc2[nH]1)NC1CCCc2ccccc21 (stereo unspecified)	none
CCCCn1c(N)c(N(CC(C)C)C(=O)CSCC(=O)Nc2ccc(OC)cc2)c(=O)[nH]c1=O	none (no result: UBC9 SUMO inh, RBBP9 inh)
O=S(=O)(c1cc(F)ccc1F)N1CCC2(CC1)OCCN2S(=O)(=O)c1cccs1	none (no result: UBC9 SUMO inh, RBBP9 inh)
COc1ccccc1NC(=S)NNC(=O)c1cc(C)n(C)n1	ALR inh 77

Screening results from PubChem BioAssay.
